Source: ChEMBL document CHEMBL4350966 (J Med Chem, 2019)

Experiments:
[1] = molecular target: T1, fMet-Leu-Phe receptor (Homo sapiens, UniProt P21462); assay: Biased agonist activity at human FPR1 expressed in FlpIn-CHO cells assessed as intracellular calcium mobilization by Fluo-4-AM dye based fluorescence assay; type: functional, cell-based
T1 sequence (P21462 whole entry): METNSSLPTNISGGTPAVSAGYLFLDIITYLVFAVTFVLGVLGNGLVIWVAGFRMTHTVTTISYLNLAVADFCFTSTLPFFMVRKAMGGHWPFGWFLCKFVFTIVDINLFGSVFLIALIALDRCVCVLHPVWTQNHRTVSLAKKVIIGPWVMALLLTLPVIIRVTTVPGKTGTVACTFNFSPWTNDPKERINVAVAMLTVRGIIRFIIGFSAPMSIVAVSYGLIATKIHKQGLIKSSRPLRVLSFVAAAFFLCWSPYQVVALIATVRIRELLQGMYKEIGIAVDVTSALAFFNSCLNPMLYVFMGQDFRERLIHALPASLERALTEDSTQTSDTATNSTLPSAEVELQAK
Method in brief: (§1)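 Agonist transduction coefficients (Log(τ/KA)) for each signaling output estimated with an extension of the Black-Leff operational model. Values normalized to a reference ligand and to Ca2+ mobilization as reference pathway, giving ΔLog(τ/KA) and Log(bias factors). Data are mean ± SEM of 4 independent experiments, each performed in duplicate.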

[2] = molecular target: T1, fMet-Leu-Phe receptor; assay: Biased agonist activity at human FPR1 expressed in FlpIn-CHO cells assessed as stimulation of ERK1/2 phosphorylation measured after 7 mins by Alphascreen assay; type: cell-based; method in brief: as §1
[3] = Intrinsic clearance in mouse liver microsomes assessed per mg protein; type: ADME, Microsome
Method in brief: (§2)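 Intrinsic clearance measured in vitro in mouse and human liver microsomes; reported as μL/min/mg protein.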

[4] = Kinetic solubility of the compound at pH 2; type: physicochemical; details: buffer, read-out: Kinetic_solubility
Method in brief: (§3)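 Kinetic solubility measured by nephelometry at pH 2.0 and pH 6.5; reported in μg/mL.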

[5] = Kinetic solubility of the compound at pH 6.5; type: physicochemical; details: buffer, read-out: Kinetic_solubility; method in brief: as §3
[6] = Protein binding in human plasma by chromatographic method; type: ADME, cell-free; details: read-out: PPB (converted)
Method in brief: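 Human plasma protein binding estimated by a chromatographic method; reported as percent bound.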

[7] = Lipophilicity, log P of the compound by chromatographic method; type: physicochemical
Method in brief: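 Lipophilicity ([…]) measured chromatographically.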

[8] = molecular target: T2, N-formyl peptide receptor 2 (Homo sapiens, UniProt P25090); assay: Biased agonist activity at human FPR2 expressed in FlpIn-CHO cells assessed as intracellular calcium mobilization by Fluo-4-AM dye based fluorescence assay; type: functional, cell-based; method in brief: as §1
T2 sequence (P25090 whole entry): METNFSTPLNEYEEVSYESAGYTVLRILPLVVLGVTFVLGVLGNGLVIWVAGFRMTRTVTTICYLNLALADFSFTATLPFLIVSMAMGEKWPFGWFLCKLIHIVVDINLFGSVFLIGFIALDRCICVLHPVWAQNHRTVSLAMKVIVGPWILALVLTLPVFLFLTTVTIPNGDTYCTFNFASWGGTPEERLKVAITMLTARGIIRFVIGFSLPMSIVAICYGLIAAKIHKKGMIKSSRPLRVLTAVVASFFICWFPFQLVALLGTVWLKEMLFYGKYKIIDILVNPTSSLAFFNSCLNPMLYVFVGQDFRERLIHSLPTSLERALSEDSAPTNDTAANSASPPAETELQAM

[9] = molecular target: T2, N-formyl peptide receptor 2; assay: Biased agonist activity at human FPR2 expressed in FlpIn-CHO cells assessed as stimulation of ERK1/2 phosphorylation measured after 7 mins by Alphascreen assay; type: cell-based; method in brief: as §1
[10] = molecular target: T3, fMet-Leu-Phe receptor (Homo sapiens) (UniProt P21462); assay: Bias factor, transduction co-efficient for biased agonist activity at human FPR1 expressed in FlpIn-CHO cells assessed as stimulation of ERK1/2 phosphorylation relative to 1-(4-chlorophenyl)-3-(5-isopropyl-1-methyl-3-oxo-2-phenyl-2,3-dihydro-1H-pyrazol-4-yl)urea to transduction co-efficient for …; type: functional, cell-based
T3 sequence (whole entry): T1 sequence (P21462 whole entry)

[11] = Intrinsic clearance in human liver microsomes assessed per mg protein; type: ADME, Microsome; method in brief: as §2

Row | SMILES | EC50 ([1]; read-out: pEC50 (converted)) [µM] | EC50 ([2]; read-out: pEC50 (converted)) [µM] | other results
1 | COc1ccccc1Cc1cc(C)nn(CC(=O)Nc2ccc(Cl)cc2F)c1=O | > 100 | > 100 | 
2 | COc1ccccc1Cc1cc(C)nn(CC(=O)Nc2cccc(C#N)c2)c1=O | > 100 | > 100 | 
3 | COc1cccc(Cc2cc(C)nn(CC(=O)Nc3ccc(Cl)cc3)c2=O)c1OC | 0.224 | 0.17 | 
4 | COc1ccccc1Cc1cc(C)nn(C(C)C(=O)Nc2ccc(Cl)cc2)c1=O (stereo not drawn) | 17.4 | 1.38 | 
5 | COc1ccccc1Cc1cc(C(F)(F)F)nn(CC(=O)Nc2ccc(Cl)cc2)c1=O | > 100 | > 100 | 
6 | CCCC(C(=O)Nc1ccc(Cl)cc1)n1nc(C)cc(Cc2ccccc2OC)c1=O (stereo not drawn) | 9.77 | 6.31 | 
7 | COc1ccccc1Cc1cc(C)nn(C(C)C(=O)Nc2ccc(Br)cc2)c1=O (stereo not drawn) | > 100 |  | 
8 | CCCCC(C(=O)Nc1ccc(Br)cc1)n1nc(C)cc(Cc2cccc(OC)c2)c1=O (stereo not drawn) | 11.5 | 0.148 | 
9 | CCC(C(=O)Nc1ccc(Cl)cc1)n1nc(C)cc(Cc2ccccc2OC)c1=O (stereo not drawn) | > 100 | 1.86 | 
10 | CCCCC(C(=O)Nc1ccc(Cl)cc1)n1nc(C)cc(Cc2ccccc2OC)c1=O (stereo not drawn) |  |  | microsomal CLint [3]: 233 µL/min/mg; solubility kinetic [4]: < 0.78 µg/mL; solubility kinetic [5]: < 0.78 µg/mL; fraction unbound [6]: 0.016; logP [7]: 5.2; EC50 [8]: 0.0513 µM; EC50 [9]: 0.0708 µM; EC50 [1]: 0.891 µM; EC50 ([2]; read-out: EC50): 0.083 µM; fold change (FC) [10]: 20
11 | CCCCC(C(=O)Nc1ccc(Cl)cc1)n1nc(C)cc(Cc2cccc(OC)c2)c1=O (stereo not drawn) | 5.25 | 0.126 | 
12 | COc1ccccc1Cc1cc(C)nn(CC(=O)Nc2ccc(OC(F)(F)F)cc2)c1=O | > 100 | > 100 | 
13 | COc1ccc(Cc2cc(C)nn(C(C)C(=O)Nc3ccc(Br)cc3)c2=O)cc1 (stereo not drawn) | > 100 |  | 
14 | COc1cccc(Cc2cc(C)nn(C(C)C(=O)Nc3ccc(F)cc3)c2=O)c1 (stereo not drawn) | > 100 |  | 
15 | COc1ccccc1Cc1cc(C)nn(CC(=O)Nc2cccc(Cl)c2)c1=O | > 100 | > 100 | 
16 | COc1cccc(Cc2cc(C)nn(C(C)C(=O)Nc3ccccc3F)c2=O)c1 (stereo not drawn) | > 100 | > 100 | 
17 | COc1ccccc1Cc1cc(C)nn(C(C(=O)Nc2ccc(Cl)cc2)C2CC2)c1=O (stereo not drawn) | > 100 | > 100 | 
18 | Cc1cc(Cc2ccccc2F)c(=O)n(C(C)C(=O)Nc2ccc(Br)cc2)n1 (stereo not drawn) | > 100 |  | 
19 | COc1cccc(Cc2cc(C)nn(C(C)C(=O)Nc3cccc(F)c3)c2=O)c1 (stereo not drawn) | > 100 |  | 
20 | COc1cccc(OC)c1Cc1cc(C)nn(CC(=O)Nc2ccc(Cl)cc2)c1=O | 2.82 | 2.63 | 
21 | COc1cccc(Cc2cc(C)nn(C(C)C(=O)Nc3cccc(Cl)c3)c2=O)c1 (stereo not drawn) | > 100 | > 100 | 
22 | Cc1cc(Cc2cccc(F)c2)c(=O)n(C(C)C(=O)Nc2ccc(Br)cc2)n1 (stereo not drawn) | > 100 |  | 

Row | SMILES | EC50 ([1]; read-out: pEC50 (converted)) [µM] | EC50 ([2]; read-out: pEC50 (converted)) [µM] | other results
23 | COc1cccc(Cc2cc(C)nn(C(C)C(=O)Nc3ccccc3Cl)c2=O)c1 (stereo not drawn) | > 100 | > 100 | 
24 | COc1ccc(OC)c(Cc2cc(C)nn(CC(=O)Nc3ccc(Cl)cc3)c2=O)c1 | 6.31 |  | 
25 | CCCCC(C(=O)Nc1ccc(Cl)cc1)n1nc(C)cc(Cc2cccc(OC)c2OC)c1=O (stereo not drawn) | 0.055 | 0.0933 | EC50 [8]: 0.0525 µM; EC50 [9]: 0.0617 µM
26 | COc1ccccc1Cc1cc(C)nn(C(C(=O)Nc2ccc(Cl)cc2)C(C)C)c1=O (stereo not drawn) | > 100 | 2.82 | 
27 | COc1ccccc1Cc1cc(C)nn(CC(=O)Nc2ccc(C#N)cc2)c1=O | > 100 | > 100 | 
28 | COc1cccc(Cc2cc(C)nn(C(C)C(=O)Nc3ccc(Cl)cc3)c2=O)c1OC (stereo not drawn) | 0.155 | 0.145 | 
29 | Cc1cc(Cc2ccc(F)cc2)c(=O)n(C(C)C(=O)Nc2ccc(Br)cc2)n1 (stereo not drawn) | > 100 |  | 
30 | COc1cccc(Cc2cc(C)nn(CC(=O)Nc3c(F)cc(Cl)cc3F)c2=O)c1 | > 100 | > 100 | 
31 | Cc1cc(Cc2ccc(F)cc2)c(=O)n(CC(=O)Nc2c(F)cc(F)cc2[N+](=O)[O-])n1 | > 100 | > 100 | 
32 | CCCCC(C(=O)Nc1ccc(Cl)cc1)n1nc(C(F)(F)F)cc(Cc2ccccc2OC)c1=O (stereo not drawn) | > 100 | > 100 | 
33 | CCCCC(C(=O)Nc1ccc(Br)cc1)n1nc(C)cc(Cc2ccccc2OC)c1=O (stereo not drawn) | > 100 | 0.331 | 
34 | COc1ccccc1Cc1cc(C)nn(CC(=O)Nc2c(F)cc(Cl)cc2F)c1=O | > 100 | > 100 | 
35 | COc1ccccc1Cc1cc(C)nn(CC(=O)Nc2ccc(Cl)cc2Cl)c1=O | > 100 | > 100 | 
36 | COc1cccc(Cc2cc(C)nn(CC(=O)Nc3ccc(Cl)cc3F)c2=O)c1 | > 100 | 5.62 | 
37 | CCCCC(C(=O)Nc1ccc(Br)cc1)n1nc(C)cc(Cc2cccc(OC)c2OC)c1=O (stereo not drawn) | 0.00646 | 0.245 | 
38 | COc1ccccc1Cc1cc(C)nn(CC(=O)Nc2ccc(Cl)cc2)c1=O | > 100 |  | 
39 | COc1cccc(Cc2cc(C)nn(C(C)C(=O)Nc3ccc(Cl)cc3)c2=O)c1 (stereo not drawn) | 6.17 to 25.1 |  | microsomal CLint [11]: 273 µL/min/mg; solubility kinetic [4]: < 1.6 µg/mL; solubility kinetic [5]: < 1.6 µg/mL; fraction unbound [6]: 0.026; logP [7]: 4; EC50 [8]: > 100 µM; EC50 [9]: 9.55 µM
40 | COc1ccccc1Cc1cc(C)nn(CC(=O)Nc2ccccc2Cl)c1=O | > 100 | > 100 | 
41 | CCc1ccc(NC(=O)Cn2nc(C)cc(Cc3ccccc3OC)c2=O)cc1 | > 100 |  | 
42 | COc1ccc(NC(=O)Cn2nc(C)cc(Cc3ccccc3OC)c2=O)cc1 | > 100 |  | 
43 | Cc1cc(Cc2ccc(F)cc2)c(=O)n(CC(=O)Nc2ccc(Br)cc2[N+](=O)[O-])n1 | > 100 | > 100 | 
44 | COc1ccccc1Cc1cc(C)nn(CC(=O)Nc2ccccc2C#N)c1=O | > 100 | > 100 | 
